The test system of series [1] is Hepatitis C virus. Kind of series: Enhancement of HCV RNA replication in OR6 cells after 72 hrs by luciferase reporter assay. Format: functional, organism-based. As to conditions: Hepacivirus hominis. A digest of the protocol:
(§1)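 OR6 cells (HuH-7 carrying genome-length HCV-O genotype 1b RNA with a Renilla luciferase-NeoR fusion) are seeded in triplicate, 1.0–1.5 × 10^4 per well, and grown 24 h. Nutrients are then added for 72 h, or 24 h in the time course. Renilla luciferase is read from cell lysates and expressed as % of untreated cells. Liposoluble nutrients are carried in DMSO or ethanol at 0.1% final. EC50 is obtained by sigmoid regression.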

The subject of series [2] is Hepatitis C virus. Kind of series: Antiviral activity against HCV assessed as inhibition of HCV RNA replication in OR6 cells after 72 hrs by luciferase reporter assay. Format: functional, organism-based, Hepacivirus hominis. As to conditions: OR6, 72 h. In short, it runs like this:
as §1
(In a reporter assay the amount or activity of a reporter protein is the signal.)

A short description of series [3]: Cytotoxicity against human OR6 cells after 72 hrs. Particulars: or6, 72 h. Format: cell-based. In short, it runs like this: (§2)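 For viability, OR6 cells are plated in triplicate and grown 24 h: 4.5–5 × 10^4 cells (72 h assay) or 1–1.5 × 10^4 cells (120 h assay). Nutrients are then applied for 72 or 120 h. Viable cells are counted by trypan blue exclusion and expressed as % of the untreated cell number.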

Series [4] can be described thus: Cytotoxicity against human OR6 cells after 120 hrs. It counts as cell-based. As to conditions: or6, 120 h. In short, it runs like this:
as §2

In series [5] the test system is Hepatitis C virus. Kind of series: Antiviral activity against HCV assessed as inhibition of HCV RNA replication in OR6 cells after 24 hrs by luciferase reporter assay. As to conditions: Hepacivirus hominis. It counts as functional, organism-based. A digest of the protocol: as §1
Series [6] can be described thus: Cytotoxicity against human OR6 cells after 120 hrs by cell viability assay. Particulars: or6, 120 h. Format: cell-based. A digest of the protocol: as §2
Series [7] relates to Hepatitis C virus. Kind of series: Antiviral activity against HCV assessed as suppression of HCV RNA replication in ORN/C-5B/KE/poly cells after 72 hrs by luciferase reporter assay. Format: functional. As to conditions: Hepacivirus hominis. A digest of the protocol: (§3)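 Polyclonal HuH-7 lines carrying either genome-length (ORN/C-5B/KE/poly) or subgenomic (ORN/3-5B/KE/poly) HCV-O genotype 1b RNA with a Renilla luciferase reporter are kept in DMEM with 10% FBS and G418 300 μg/ml. They are treated as in the OR6 assay for 72 h. Renilla luciferase is then measured and expressed as % of untreated cells.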

In series [8] the test system is Hepatitis C virus. Kind of series: Antiviral activity against HCV assessed as suppression of HCV RNA replication in ORN/3-5B/KE/poly cells after 72 hrs by luciferase reporter assay. Particulars: Hepacivirus hominis. Format: functional, organism-based. In short, it runs like this: as §3
Series [9] deals with Hepatitis C virus. Kind of series: Antiviral activity against HCV assessed as inhibition of HCV RNA replication in OR6 cells at 50 uM after 120 hrs by luciferase reporter assay. It counts as functional, Hepacivirus hominis. As to conditions: OR6, 120 h. In short, it runs like this:
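The time course uses OR6 cells (HuH-7, genome-length HCV genotype 1b RL reporter), 0.5 × 10^4 cells per well in triplicate, grown 24 h before exposure. Treatment runs 120 h at the stated 50 μM. Renilla luciferase activity in lysates is given as % of untreated control.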

The test system of series [10] is Hepatitis C virus. Kind of series: Enhancement of HCV RNA replication in ORN/C-5B/KE/poly cells after 72 hrs by luciferase reporter assay. Particulars: Hepacivirus hominis. Format: functional, organism-based. In short, it runs like this:
as §3

The test system of series [11] is Hepatitis C virus. Kind of series: Enhancement of HCV RNA replication in ORN/3-5B/KE/poly cells after 72 hrs by luciferase reporter assay. It counts as functional, organism-based. As to conditions: Hepacivirus hominis. A digest of the protocol: as §3

Calls of active or inactive are those of the source. The calls are words filed in the database; no cut-off is given here.

As to `CC1=C(/C=C/C(C)=C/C=C/C(C)=C/CO)C(C)(C)CCC1`, the result in the series with Hepatitis C virus [1] was Active.

Turning to `O=C1O[C@H]([C@@H](O)CO)C(O)=C1O`, in the series on Hepatitis C virus [1], the result was Active.

In the case of `O=[Se](=O)(O)O`, the outcome in the series with Hepatitis C virus [1] was Active.

For orientation: EC50 means the concentration at which the effect is half-maximal. For `CCCCC/C=C\C/C=C\C/C=C\C/C=C\CCCC(=O)O` [ARACHIDONIC ACID], the EC50 in the series on Hepatitis C virus [2] stood at 22.1 µM.

On to `CC1=C(/C=C/C(C)=C/C=C/C(C)=C/C=C/C=C(C)/C=C/C=C(C)/C=C/C2=C(C)CCCC2(C)C)C(C)(C)CCC1` [BETA CAROTENE], for which the EC50 with Hepatitis C virus [2] is 6.3 µM. For the same compound, the Activity result in [3], in [4] and in [6] was “Non-toxic” each time. For the same compound, the result in the series on Hepatitis C virus [5], with Hepatitis C virus [7] and with Hepatitis C virus [8] was Active.

As to `CC/C=C\C/C=C\C/C=C\C/C=C\C/C=C\C/C=C\CCC(=O)O` [DOCONEXENT], the EC50 with Hepatitis C virus [2] worked out at 37 µM.

For `C=C1CC[C@H](O)C/C1=C/C=C1\CCC[C@]2(C)[C@@H]([C@H](C)/C=C/[C@H](C)C(C)C)CC[C@@H]12` [ERGOCALCIFEROL], in the series with Hepatitis C virus [2], the EC50 came to 3.8 µM. Further, the Activity result in [3], in series [4] and in series [6] was “Non-toxic” in each case. Besides, the result in the series on Hepatitis C virus [5], with Hepatitis C virus [7] and in the series with Hepatitis C virus [8] was Active.

For `CC/C=C\C/C=C\C/C=C\C/C=C\C/C=C\CCCC(=O)O` [ICOSAPENT], the EC50 with Hepatitis C virus [2] came to 36.2 µM.

By inhibition is commonly meant the relative decrease from the control value, in per cent. As for `CCCCC/C=C\C/C=C\CCCCCCCC(=O)O` [LINOLEIC ACID], in the series with Hepatitis C virus [2], the EC50 was 20.2 µM. Moreover, the Activity result in series [3], in series [4] and in series [6] was “Non-toxic” throughout. Besides, the inhibition at 50 µM in the series with Hepatitis C virus [9] was determined as 90%. Besides, the outcome with Hepatitis C virus [7] and in the series on Hepatitis C virus [8] was Active.

VITAMIN E: the result with Hepatitis C virus [10], in the series with Hepatitis C virus [1] and with Hepatitis C virus [7] was Active. For the same compound, the outcome in the series with Hepatitis C virus [11] was inactive.
